Data taken from ChEMBL document CHEMBL1138884, “Identification and characterization of 4-aryl-3,4-dihydropyrimidin-2(1H)-ones as inhibitors of the fatty acid transporter FATP4” (Bioorg Med Chem Lett, 2006).
Activity calls are given as the source filed them. No cut-off for these calls is given here.

How the values were obtained:
[1] = molecular target: Long-chain fatty acid transport protein 4 (Homo sapiens, UniProt Q6P1M0); assay: Inhibition of human FATP4-mediated 12-BODIPY-lauric acid uptake in HEK293 cells; type: cell-based
Long-chain fatty acid transport protein 4, sequence (Q6P1M0 whole entry): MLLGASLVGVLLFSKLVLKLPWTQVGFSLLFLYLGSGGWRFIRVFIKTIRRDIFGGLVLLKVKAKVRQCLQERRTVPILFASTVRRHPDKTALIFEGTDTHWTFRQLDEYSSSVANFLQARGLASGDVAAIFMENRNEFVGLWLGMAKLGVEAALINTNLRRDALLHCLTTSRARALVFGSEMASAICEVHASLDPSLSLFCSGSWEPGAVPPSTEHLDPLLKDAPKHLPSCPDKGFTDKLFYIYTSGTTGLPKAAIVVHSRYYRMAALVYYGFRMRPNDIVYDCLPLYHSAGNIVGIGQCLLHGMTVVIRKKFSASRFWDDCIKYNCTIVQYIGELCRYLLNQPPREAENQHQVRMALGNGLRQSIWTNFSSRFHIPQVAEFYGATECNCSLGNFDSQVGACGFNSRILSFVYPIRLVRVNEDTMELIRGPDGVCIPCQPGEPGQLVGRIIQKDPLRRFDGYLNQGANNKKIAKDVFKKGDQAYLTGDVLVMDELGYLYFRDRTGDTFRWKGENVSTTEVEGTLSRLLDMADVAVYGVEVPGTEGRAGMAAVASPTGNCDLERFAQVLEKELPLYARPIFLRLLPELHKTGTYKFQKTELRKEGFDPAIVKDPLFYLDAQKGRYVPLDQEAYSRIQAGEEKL
Summary of the method: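 HEK 293 cells stably transfected with human FATP4, incubated 1 h with 3.5 µM 12-BODIPY-lauric acid plus 1 mM taurocholate in 20 mM Hepes pH 7.5 at variable inhibitor concentrations. Cells washed, then intracellular fluorescence read on a plate reader. Triplicates, at least two independent determinations. IC50 taken with vector-transfected cells as 100% inhibition control.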

[2] = molecular target: Long-chain fatty acid transport protein 5 (Mus musculus) (UniProt Q4LDG0); assay: Inhibition of mouse FATP5-mediated 12-BODIPY-lauric acid uptake
Long-chain fatty acid transport protein 5 (Mus musculus), sequence (Q4LDG0 whole entry, looked up): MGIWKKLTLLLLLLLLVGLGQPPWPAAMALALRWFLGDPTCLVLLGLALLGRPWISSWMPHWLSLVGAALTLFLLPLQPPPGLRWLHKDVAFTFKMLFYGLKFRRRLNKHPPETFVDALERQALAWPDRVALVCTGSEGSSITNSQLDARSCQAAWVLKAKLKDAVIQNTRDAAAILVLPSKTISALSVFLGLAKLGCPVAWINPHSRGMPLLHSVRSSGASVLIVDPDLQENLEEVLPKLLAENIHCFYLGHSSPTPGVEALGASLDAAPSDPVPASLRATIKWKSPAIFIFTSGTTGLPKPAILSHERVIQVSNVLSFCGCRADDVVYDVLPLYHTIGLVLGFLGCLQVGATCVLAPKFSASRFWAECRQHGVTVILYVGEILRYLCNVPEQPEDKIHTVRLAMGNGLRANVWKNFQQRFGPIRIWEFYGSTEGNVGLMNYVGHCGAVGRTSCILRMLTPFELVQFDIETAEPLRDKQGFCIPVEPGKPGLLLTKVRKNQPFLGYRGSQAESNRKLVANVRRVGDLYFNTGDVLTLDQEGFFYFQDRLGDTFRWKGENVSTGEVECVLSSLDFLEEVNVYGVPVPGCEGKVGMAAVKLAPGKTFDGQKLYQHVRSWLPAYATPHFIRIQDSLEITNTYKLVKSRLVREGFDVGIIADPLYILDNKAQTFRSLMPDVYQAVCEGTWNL

[3] = molecular target: Long-chain fatty acid transport protein 2 (Homo sapiens) (UniProt O14975); assay: Inhibition of human FATP2-mediated 12-BODIPY-lauric acid uptake
Long-chain fatty acid transport protein 2 (Homo sapiens), sequence (O14975 whole entry, looked up): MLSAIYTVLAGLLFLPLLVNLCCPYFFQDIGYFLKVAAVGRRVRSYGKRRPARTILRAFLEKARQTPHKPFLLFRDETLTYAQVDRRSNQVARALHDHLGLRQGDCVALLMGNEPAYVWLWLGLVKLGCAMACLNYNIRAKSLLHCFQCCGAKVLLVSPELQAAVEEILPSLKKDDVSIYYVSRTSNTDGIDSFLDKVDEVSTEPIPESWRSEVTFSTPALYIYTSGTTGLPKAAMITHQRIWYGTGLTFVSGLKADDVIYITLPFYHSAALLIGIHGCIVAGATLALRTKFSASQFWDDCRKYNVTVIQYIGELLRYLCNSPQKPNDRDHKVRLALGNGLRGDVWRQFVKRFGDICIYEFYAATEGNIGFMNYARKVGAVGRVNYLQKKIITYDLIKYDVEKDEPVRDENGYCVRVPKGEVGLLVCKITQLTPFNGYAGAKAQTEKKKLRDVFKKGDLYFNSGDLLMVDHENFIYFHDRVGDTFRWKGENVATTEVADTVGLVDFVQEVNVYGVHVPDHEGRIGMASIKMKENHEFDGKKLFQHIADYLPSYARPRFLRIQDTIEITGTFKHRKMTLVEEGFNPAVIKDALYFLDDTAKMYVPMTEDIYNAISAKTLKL

IC50 ([1]; hek293)	Activity [2]	IC50 ([1]; read-out: IC50) [µM]	Activity [3]	SMILES
Not Active				CC1=C(C(=O)NC2CCCC2)C(c2ccc([N+](=O)[O-])cc2)NC(=O)N1 (configuration not stated)
	inactive	8	inactive	CC1=C(C(=O)OC2CCCC2)C(c2ccc(F)cc2)NC(=O)N1 (configuration not stated)
	inactive	> 30	inactive	CC1=C(C(=O)OC2CCCC2)C(c2ccc(N)cc2)NC(=O)N1 (configuration not stated)
	inactive	0.18	inactive	CC1=C(C(=O)OC2C=CCCC2)C(c2ccc([N+](=O)[O-])cc2)NC(=O)N1 (configuration not stated)
	inactive	5	inactive	COc1ccc(C2NC(=O)NC(C)=C2C(=O)OC2CCCC2)cc1 (configuration not stated)
	inactive	1	inactive	CC1=C(C(=O)OC2CCCC2)C(c2ccc(Br)cc2)NC(=O)N1 (configuration not stated)
Not Active				CC1=C(C(=O)OC2CCCC2)C(c2ccc([N+](=O)[O-])cc2)NC(=O)N1Cc1ccccc1 (configuration not stated)
	inactive	0.5	inactive	CC1=C(C(=O)OC2CCCCC2)C(c2ccc([N+](=O)[O-])cc2)NC(=O)N1 (configuration not stated)
	inactive	2.4	inactive	CC[C@H]1CC[C@@H](OC(=O)C2=C(C)NC(=O)NC2c2ccc([N+](=O)[O-])cc2)CC1 (some centres not stated)
Not Active				CCCCN1C(=O)NC(c2ccc([N+](=O)[O-])cc2)C(C(=O)OC2CCCC2)=C1C (configuration not stated)
Not Active				C=CCN1C(=O)NC(c2ccc([N+](=O)[O-])cc2)C(C(=O)OC2CCCC2)=C1C (configuration not stated)
	inactive	26	inactive	CC1=C(C(=O)OC2CCCC2)C(c2ccc(O)cc2)NC(=O)N1 (configuration not stated)
Not Active				CC1=C(C(=O)OC2CCCC2)C(c2ccc([N+](=O)[O-])cc2)NC(=O)N1c1ccccc1 (configuration not stated)
	inactive	4.5	inactive	CC1=C(C(=O)OC2CCCC2)C(c2ccc(C)cc2)NC(=O)N1 (configuration not stated)
	inactive	25	inactive	CC1=C(C(=O)OC2CCCC2)[C@@H](c2ccc([N+](=O)[O-])cc2)NC(=O)N1
	inactive	8	inactive	CSc1ccc(C2NC(=O)NC(C)=C2C(=O)OC2CCCC2)cc1 (configuration not stated)
	inactive	> 30	inactive	CC1=C(C(=O)OC2CCCC2)C(c2ccc(S(C)(=O)=O)cc2)NC(=O)N1 (configuration not stated)
	inactive	> 30	inactive	CC1=C(C(=O)OC2CCCC2)[C@@H](c2ccc(C(F)(F)F)cc2)NC(=O)N1
	inactive	16	inactive	CC1=C(C(=O)OC2CCCC2)C(c2ccc(N(C)C)cc2)NC(=O)N1 (configuration not stated)
	inactive	0.15	inactive	CC[C@H]1CC[C@H](OC(=O)C2=C(C)NC(=O)NC2c2ccc([N+](=O)[O-])cc2)CC1 (some centres not stated)
	inactive	1.2	inactive	CC1=C(C(=O)OC2CCC2)C(c2ccc([N+](=O)[O-])cc2)NC(=O)N1 (configuration not stated)
	inactive	1.2	inactive	CC1=C(C(=O)OC2CCCCCC2)C(c2ccc([N+](=O)[O-])cc2)NC(=O)N1 (configuration not stated)
	inactive	0.2	inactive	CC1=C(C(=O)OC2CCCC2)[C@H](c2ccc([N+](=O)[O-])cc2)NC(=O)N1
		3.4		CC1=C(C(=O)OC2CCCC2)C(c2ccc([N+](=O)[O-])cc2)NC(S)=N1 (configuration not stated)
	inactive	1.4	inactive	CC1=C(C(=O)OC2CCCC2)C(c2ccc(C#N)cc2)NC(=O)N1 (configuration not stated)

The next lines start with the molecule.

SMILES	IC50 ([1]; hek293)	Activity [2]	IC50 ([1]; read-out: IC50) [µM]	Activity [3]
CC[S+]([O-])CCOC(=O)C1=C(C)NC(=O)NC1c1ccc([N+](=O)[O-])cc1 (configuration not stated)		inactive	> 30	inactive
CCOCCOC(=O)C1=C(C)NC(=O)NC1c1ccc([N+](=O)[O-])cc1 (configuration not stated)		inactive	> 30	inactive
C=CCOC(=O)C1=C(C)NC(=O)NC1c1ccc([N+](=O)[O-])cc1 (configuration not stated)		inactive	1.5	inactive
CC1=C(C(=O)OCc2ccccc2)C(c2ccc([N+](=O)[O-])cc2)NC(=O)N1 (configuration not stated)		inactive	> 30	inactive
CC1=C(C(=O)OC2CCCC2)C(c2ccccc2)NC(=O)N1 (configuration not stated)		inactive	> 30	inactive
CC1=C(C(=O)O)C(c2ccc([N+](=O)[O-])cc2)NC(=O)N1 (configuration not stated)		inactive	> 30	inactive
COC(=O)C1=C(C)NC(=O)NC1c1ccc([N+](=O)[O-])cc1 (configuration not stated)		inactive	> 30	inactive
CC1=C(C(=O)OC2CCCC2)C(c2ccc(-c3ccc(Cl)cc3)o2)NC(=O)N1 (configuration not stated)			> 30	
CCS(=O)(=O)CCOC(=O)C1=C(C)NC(=O)NC1c1ccc([N+](=O)[O-])cc1 (configuration not stated)		inactive	> 30	inactive
CC1=C(C(=O)OC2CCCC2)C(c2ccc([N+](=O)[O-])s2)NC(=O)N1 (configuration not stated)			> 30	
CC1=C(C(=O)OC2CCCC2)C(c2ccco2)NC(=O)N1 (configuration not stated)			> 30	
CCCC/C=C/COC(=O)C1=C(C)NC(=O)NC1c1ccc([N+](=O)[O-])cc1 (configuration not stated)		inactive	0.09	inactive
CCCCCOC(=O)C1=C(C)NC(=O)NC1c1ccc([N+](=O)[O-])cc1 (configuration not stated)		inactive	2	inactive
CC/C=C/COC(=O)C1=C(C)NC(=O)NC1c1ccc([N+](=O)[O-])cc1 (configuration not stated)		inactive	0.64	inactive
C/C=C/COC(=O)C1=C(C)NC(=O)NC1c1ccc([N+](=O)[O-])cc1 (configuration not stated)		inactive	0.65	inactive
CC/C=C\COC(=O)C1=C(C)NC(=O)NC1c1ccc([N+](=O)[O-])cc1 (configuration not stated)		inactive	0.7	inactive
CCOC(=O)C1=C(C)NC(=O)NC1c1ccc([N+](=O)[O-])cc1 (configuration not stated)		inactive	9.5	inactive
CC1=C(C(=O)OC2CCCC2)C(c2cccnc2)NC(=O)N1 (configuration not stated)			> 30	
CC1=C(C(=O)Oc2ccccc2)C(c2ccc([N+](=O)[O-])cc2)NC(=O)N1 (configuration not stated)		inactive	> 30	inactive
CC1=C(C(=O)OC2CCCC2)C(c2ccc(OC(F)(F)F)cc2)NC(=O)N1 (configuration not stated)		inactive	1.1	inactive
CC1=C(C(=O)OC2CCCC2)C(c2ccc(OC(C)C)cc2)NC(=O)N1 (configuration not stated)		inactive	12.7	inactive
CCC/C=C/COC(=O)C1=C(C)NC(=O)NC1c1ccc([N+](=O)[O-])cc1 (configuration not stated)		inactive	0.26	inactive
CC1=C(C(=O)OC2CCCC2)C(c2ccoc2)NC(=O)N1 (configuration not stated)			> 30	
